From ChEMBL document CHEMBL3627681, “Synthesis and biological evaluation of 1,3-diaryl pyrazole derivatives as potential antibacterial and anti-inflammatory agents” (2015)
Values after ≈ are worked out from the molar mass of the structure shown.

Tests used:
Pseudomonas aeruginosa [1] = test: Antibacterial activity against Pseudomonas aeruginosa 2004 after 24 hrs by two-fold serial dilution method; assay type: functional; conditions: Pseudomonas aeruginosa, 2004, 24 h
In short: (§1)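 Broth microdilution in Mueller-Hinton broth over final concentrations of 64–0.5. Bacteria were grown to mid-log phase and diluted 1000-fold, then inoculated at 10⁵ CFU/mL. Compounds were dissolved in DMSO, with final DMSO at most 0.05%. Plates were incubated 24 h at 37 °C and growth read as absorbance at 650 nm. MIC is the concentration giving complete growth inhibition. Three independent runs.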

Staphylococcus aureus [2] = test: Antibacterial activity against quinolone-resistant Staphylococcus aureus CCARM 3505 after 24 hrs by two-fold serial dilution method; assay type: functional; conditions: CCARM 3505, 24 h
In short: (§2)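 Broth microdilution in Mueller-Hinton broth. Bacteria grown to mid-log phase, diluted 1000-fold, and inoculated at 10⁵ CFU/mL. Test compounds in DMSO, final DMSO not above 0.05%, final concentrations 64-0.5 µg/mL. Incubation 24 h at 37 °C, growth read as absorbance at 650 nm. MIC taken as the lowest concentration giving complete growth inhibition. Run three times.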

Staphylococcus aureus [3] = test: Antibacterial activity against Staphylococcus aureus 503 after 24 hrs by two-fold serial dilution method; assay type: functional; conditions: Staphylococcus aureus, 503, 24 h; in short: as §2
Streptococcus mutans = test: Antibacterial activity against Streptococcus mutans 3065 after 24 hrs by two-fold serial dilution method; assay type: functional; conditions: Streptococcus mutans, 3065, 24 h; in short: as §1
Staphylococcus aureus [4] = test: Antibacterial activity against Staphylococcus aureus RN4220 after 24 hrs by two-fold serial dilution method; assay type: functional; conditions: RN4220, 24 h; in short: as §2
Candida albicans = test: Antifungal activity against Candida albicans 7535 by two-fold serial dilution method; assay type: functional
Mus musculus = test: Antiinflammatory activity in mouse assessed as inhibition of xylene-induced ear edema at 50 mg/kg, ip administered 30 mins before xylene challenge relative to control; assay type: functional
In short: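 Mice received compound freshly dissolved in DMSO, 50 mg/kg ip at 0.05 mL/20 g body weight; vehicle controls got DMSO alone. After 30 min, 20 µL xylene was applied to the right ear. After a further 30 min, 7 mm plugs were cut from treated and untreated ears and edema taken as their weight difference. Result is % edema reduction versus vehicle controls.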

Escherichia coli [5] = test: Antibacterial activity against Escherichia coli KCTC 1924 after 24 hrs by two-fold serial dilution method; assay type: functional; conditions: KCTC 1924, 24 h; in short: as §1
Salmonella typhimurium = test: Antibacterial activity against Salmonella typhimurium 2421 after 24 hrs by two-fold serial dilution method; assay type: functional, Salmonella enterica subsp. enterica serovar Typhimurium; conditions: Salmonella enterica, 2421, 24 h; in short: as §1
Staphylococcus aureus [6] = test: Antibacterial activity against methicillin-resistant Staphylococcus aureus CCARM 3167 after 24 hrs by two-fold serial dilution method; assay type: functional; conditions: CCARM 3167, 24 h; in short: as §2
Escherichia coli [7] = test: Antibacterial activity against Escherichia coli CCARM 1356 after 24 hrs by two-fold serial dilution method; assay type: functional; conditions: CCARM 1356, 24 h; in short: as §1
Pseudomonas aeruginosa [8] = test: Antibacterial activity against Pseudomonas aeruginosa 2742 after 24 hrs by two-fold serial dilution method; assay type: functional; conditions: Pseudomonas aeruginosa, 2742, 24 h; in short: as §1
Staphylococcus aureus [9] = test: Antibacterial activity against quinolone-resistant Staphylococcus aureus CCARM 3519 after 24 hrs by two-fold serial dilution method; assay type: functional; conditions: CCARM 3519, 24 h; in short: as §2
Staphylococcus aureus [10] = test: Antibacterial activity against methicillin-resistant Staphylococcus aureus CCARM 3506 after 24 hrs by two-fold serial dilution method; assay type: functional; conditions: CCARM 3506, 24 h; in short: as §2
Staphylococcus aureus [11] = test: Antibacterial activity against Staphylococcus aureus 209 after 24 hrs by two-fold serial dilution method; assay type: functional; conditions: Staphylococcus aureus, 209, 24 h; in short: as §2

| SMILES | MIC (Pseudomonas aeruginosa [1]) | MIC (Staphylococcus aureus [2]) | MIC (Staphylococcus aureus [3]) | MIC (Streptococcus mutans) | MIC (Staphylococcus aureus [4]) | MIC (Candida albicans) | inhibition in vivo at 50 mg/kg (Mus musculus) | MIC (Escherichia coli [5]) | MIC (Salmonella typhimurium) | MIC (Staphylococcus aureus [6]) | MIC (Escherichia coli [7]) | MIC (Pseudomonas aeruginosa [8]) | MIC (Staphylococcus aureus [9]) | MIC (Staphylococcus aureus [10]) | MIC (Staphylococcus aureus [11]) |
| --- | --- | --- | --- | --- | --- | --- | --- | --- | --- | --- | --- | --- | --- | --- | --- |
| N=C(N)N/N=C/c1cn(-c2ccc([N+](=O)[O-])cc2[N+](=O)[O-])nc1-c1ccccc1 | > 64 µg/mL | 8 µg/mL (≈ 20.3 µM) | 8 µg/mL (≈ 20.3 µM) | 16 µg/mL (≈ 40.6 µM) | 8 µg/mL (≈ 20.3 µM) | 4 µg/mL (≈ 10.1 µM) | 86.9% | 8 µg/mL (≈ 20.3 µM) | 16 µg/mL (≈ 40.6 µM) | 8 µg/mL (≈ 20.3 µM) | 16 µg/mL (≈ 40.6 µM) | > 64 µg/mL | 8 µg/mL (≈ 20.3 µM) | 8 µg/mL (≈ 20.3 µM) | 8 µg/mL (≈ 20.3 µM) |
| COc1c(N2CCNC(C)C2)c(F)cc2c(=O)c(C(=O)O)cn(C3CC3)c12 (stereo not given) [GATIFLOXACIN] | 1 µg/mL (≈ 2.66 µM) | 8 µg/mL (≈ 21.3 µM) | 2 µg/mL (≈ 5.33 µM) | 0.5 µg/mL (≈ 1.33 µM) | 0.25 µg/mL (≈ 0.666 µM) | 0.5 µg/mL (≈ 1.33 µM) |  | 2 µg/mL (≈ 5.33 µM) | 0.5 µg/mL (≈ 1.33 µM) | 2 µg/mL (≈ 5.33 µM) | 16 µg/mL (≈ 42.6 µM) | 1 µg/mL (≈ 2.66 µM) | 4 µg/mL (≈ 10.7 µM) | 2 µg/mL (≈ 5.33 µM) | 2 µg/mL (≈ 5.33 µM) |
| N=C(N)N/N=C/c1cn(-c2ccccc2)nc1-c1ccc(F)cc1 | > 64 µg/mL | 16 µg/mL (≈ 49.6 µM) | 16 µg/mL (≈ 49.6 µM) | > 64 µg/mL | 8 µg/mL (≈ 24.8 µM) | 8 µg/mL (≈ 24.8 µM) | 61.4% | 8 µg/mL (≈ 24.8 µM) | > 64 µg/mL | 8 µg/mL (≈ 24.8 µM) | > 64 µg/mL | > 64 µg/mL | 16 µg/mL (≈ 49.6 µM) | 8 µg/mL (≈ 24.8 µM) | 8 µg/mL (≈ 24.8 µM) |
| O=C(N/N=C/c1cn(-c2ccc([N+](=O)[O-])cc2[N+](=O)[O-])nc1-c1ccccc1F)c1ccco1 | > 64 µg/mL | > 64 µg/mL | > 64 µg/mL | > 64 µg/mL | > 64 µg/mL | > 64 µg/mL | 28% | > 64 µg/mL | > 64 µg/mL | > 64 µg/mL | > 64 µg/mL | > 64 µg/mL | > 64 µg/mL | > 64 µg/mL | > 64 µg/mL |
| N=C(N)N/N=C/c1cn(-c2ccc([N+](=O)[O-])cc2[N+](=O)[O-])nc1-c1ccccc1F | > 64 µg/mL | 8 µg/mL (≈ 19.4 µM) | 8 µg/mL (≈ 19.4 µM) | 16 µg/mL (≈ 38.8 µM) | 8 µg/mL (≈ 19.4 µM) | 4 µg/mL (≈ 9.7 µM) | 87.2% | 8 µg/mL (≈ 19.4 µM) | 16 µg/mL (≈ 38.8 µM) | 8 µg/mL (≈ 19.4 µM) | 16 µg/mL (≈ 38.8 µM) | > 64 µg/mL | 8 µg/mL (≈ 19.4 µM) | 4 µg/mL (≈ 9.7 µM) | 8 µg/mL (≈ 19.4 µM) |
| O=C(N/N=C/c1cn(-c2ccc([N+](=O)[O-])cc2[N+](=O)[O-])nc1-c1cccc(Cl)c1)c1ccco1 | > 64 µg/mL | > 64 µg/mL | > 64 µg/mL | > 64 µg/mL | > 64 µg/mL | > 64 µg/mL | 26.2% | > 64 µg/mL | > 64 µg/mL | > 64 µg/mL | > 64 µg/mL | > 64 µg/mL | > 64 µg/mL | > 64 µg/mL | > 64 µg/mL |
| CC(C)Cc1ccc(C(C)C(=O)O)cc1 (stereo not given) [IBUPROFEN] |  |  |  |  |  |  | 29.6% |  |  |  |  |  |  |  |  |
| N=C(N)N/N=C/c1cn(-c2ccccc2)nc1-c1ccc(Br)cc1 | > 64 µg/mL | 16 µg/mL (≈ 41.7 µM) | 4 µg/mL (≈ 10.4 µM) | > 64 µg/mL | 4 µg/mL (≈ 10.4 µM) | 4 µg/mL (≈ 10.4 µM) | 42.8% | 8 µg/mL (≈ 20.9 µM) | > 64 µg/mL | 8 µg/mL (≈ 20.9 µM) | > 64 µg/mL | > 64 µg/mL | 16 µg/mL (≈ 41.7 µM) | 4 µg/mL (≈ 10.4 µM) | 8 µg/mL (≈ 20.9 µM) |
| O=C(N/N=C/c1cn(-c2ccc([N+](=O)[O-])cc2[N+](=O)[O-])nc1-c1cccc(Br)c1)c1ccco1 | > 64 µg/mL | > 64 µg/mL | > 64 µg/mL | > 64 µg/mL | > 64 µg/mL | > 64 µg/mL | 25.3% | > 64 µg/mL | > 64 µg/mL | > 64 µg/mL | > 64 µg/mL | > 64 µg/mL | > 64 µg/mL | > 64 µg/mL | > 64 µg/mL |
